Assay results from PMC3825517 (Nature structural & molecular biology, 2013).

Tests used:
[1] = molecular target: T1, DinF-BH (Halalkalibacterium halodurans, UniProt Q9KAX3); experiment: Fluorescence polarization assay of R6G binding to purified DinF-BH; set-up: species or system Bacillus halodurans
T1 sequence (Q9KAX3 1-464): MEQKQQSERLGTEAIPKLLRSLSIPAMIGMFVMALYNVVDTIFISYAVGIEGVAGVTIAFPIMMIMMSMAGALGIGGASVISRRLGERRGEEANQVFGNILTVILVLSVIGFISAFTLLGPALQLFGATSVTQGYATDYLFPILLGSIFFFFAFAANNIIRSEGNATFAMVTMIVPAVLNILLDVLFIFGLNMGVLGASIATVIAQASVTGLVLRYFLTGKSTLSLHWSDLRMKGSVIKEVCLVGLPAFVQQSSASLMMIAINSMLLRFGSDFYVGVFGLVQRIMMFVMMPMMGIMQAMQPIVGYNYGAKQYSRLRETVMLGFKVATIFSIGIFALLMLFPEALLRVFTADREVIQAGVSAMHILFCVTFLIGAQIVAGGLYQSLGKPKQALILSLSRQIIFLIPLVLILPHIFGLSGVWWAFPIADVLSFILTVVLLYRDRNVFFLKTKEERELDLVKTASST

[2] = molecular target: T2, DinF-BH D40N mutant (Halalkalibacterium halodurans, UniProt Q9KAX3, D40N); experiment: Fluorescence polarization assay of R6G binding to purified D40N mutant; set-up: species or system Bacillus halodurans
T2 sequence (Q9KAX3 1-464 D40N): T1 sequence (Q9KAX3 1-464)
In short: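 Each protein concentration was read after a 10-min incubation. Kd comes from the binding isotherm, three titrations, SD. For pH dependence the binding solutions spanned pH 5.5–9.0, fitted to Kd = (1 + [H+]/Ki)Kmin.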

[3] = molecular target: T1, DinF-BH; experiment: Fluorescence measurement of H+-release upon drug binding; assay type: biochemical, Bacillus halodurans; conditions: 4 μM protein, 250 μM TPP, fluoresceine pH indicator, repeated three times
In short: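 Purified transporter was dialysed against 10% (vol/vol) glycerol, 50 mM NaCl and 0.03% (wt/vol) DDM, then diluted to 4 μM in the same buffer with 2 μM fluoresceine as pH indicator. The sample was stirred, and fluorescence was read at excitation 494 nm and emission 521 nm. TPP was added to 250 μM. Three repeats.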

[4] = molecular target: T1, DinF-BH; experiment: Drug-H+ antiport assay in everted membrane vesicles containing DinF-BH; assay type: biochemical, Bacillus halodurans; conditions: 250 μM TPP, acridine orange fluorescence
[5] = test system: NorM-NG; experiment: Drug-H+ antiport assay in everted membrane vesicles containing NorM-NG; assay type: biochemical, Neisseria gonorrhoeae; conditions: 250 μM TPP, acridine orange fluorescence

Work on CC/N=c1\cc2oc3cc(NCC)c(C)cc3c(-c3ccccc3C(=O)OCC)c-2cc1C [R6G, rhodamine 6G] yielded a Kd [1] of 3.1 ± 0.4 µM and a Kd [2] of 107 ± 4.1 µM.
With c1ccc([P+](c2ccccc2)(c2ccccc2)c2ccccc2)cc1 [TPP, tetraphenylphosphonium] the “stoichiometry of H+ released per DinF-BH upon drug binding” value [3] was 1.00 ± 0.07 H^+ per DinF-BH, the “H+ efflux (fluorescence dequenching) on addition of substrate, DinF-BH vesicles” value [4] was “elicited efflux of H^+” and the “H+ efflux (fluorescence dequenching) on addition of substrate, NorM-NG vesicles” value [5] was “no response”.
For C(=NC1CCCCC1)=NC1CCCCC1 [dicyclohexylcarbodiimide], the “effect of treatment of DinF-BH on the binding of R6G” value ([1]; treatment of DinF-BH with the chemical) was “abolished the binding of R6G”.
